Test results published in the RNAGym collection of RNA variant scans (doi:10.1126/science.aae0568).
Fewer inactive variants are shown than the library holds.

B1: tRNA (parent)
chain: GUUCCGUUGGCGUAAUGGUAACGCGUCUCCCUCCUAAGGAGAAGACUGCGGGUUCGAGUCCCGUACGGAACG

Variants of: B1
Assay: yeast fitness relative to wild type (ratio to wild type); higher = fitter; tRNA-Arg(CCU), competitive growth, 37 C, YPD
Procedure, shortened: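 For this measurement, the tRNA-Arg(CCU) gene was varied by chemical synthesis at a 3% per-site mutation rate across 69 sites, and each variant was placed at the native genomic locus in Saccharomyces cerevisiae. The pooled strains went through a 24-hour competition in YPD at 37°C in six parallel replicates, with amplicons from start and end populations read by 100-nucleotide paired-end sequencing. Darwinian fitness relative to wild type followed from the change in each genotype's frequency. Genotypes needed ≥ 100 starting reads, and estimates < 0.5 were set to 0.5.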

Variant	yeast fitness
G17A C22U A45G C46U	0.538
G17A C22U C29A A36G A45U	≤ 0.5
G17A C22U C66U	0.589
G17A C22U U28C A57G C61U A69U	≤ 0.5
G17A C22U U32A C34U A37G A40U A69U	≤ 0.5
G17A C24A C30U G41A A45C G58C	≤ 0.5
G17A C24A C46A	0.727
G17A C24A U35A	≤ 0.5
G17A C24G C27G	0.57
G17A C24G C27G A69C	≤ 0.5
G17A C24G C27G G67A	0.583
G17A C24G C27G U59C A69U	≤ 0.5
G17A C24G C29G A37U	≤ 0.5
G17A C24U C30U C46A	≤ 0.5
G17A C24U C46U C60A	≤ 0.5
G17A C27G	0.535
G17A C27G A36C U54A	0.555
G17A C27G C29G A43G	0.561
G17A C27G C31A	≤ 0.5
G17A C27G G39C	≤ 0.5
G17A C27G G67A	0.573
G17A C27G U59A C66A	≤ 0.5
G17A C27U	0.711
G17A C27U U35C C61G	≤ 0.5

Variant	yeast fitness
G17A C29A G67C A69U	≤ 0.5
G17A C29G A43G G68C	≤ 0.5
G17A C29U A57G U59C	≤ 0.5
G17A C29U C33U A57C G68U	≤ 0.5
G17A C29U C33U C60G	0.594
G17A C29U C33U C60G A65G	≤ 0.5
G17A C29U C49A C62U	≤ 0.5
G17A C29U U35G A37C G38C C49G	0.545
G17A C30A A36C	≤ 0.5
G17A C30A C60G C62A	≤ 0.5
G17A C30G A40C A42G	≤ 0.5
G17A C30G A45G	0.584
G17A C30G G48A U53C	≤ 0.5
G17A C30U	0.82
G17A C30U A36C A43C	≤ 0.5
G17A C30U C49U	≤ 0.5
G17A C30U C49U C66U A69C	≤ 0.5
G17A C30U G63C A65C	0.529
G17A C31A C33U	≤ 0.5
G17A C31A U32A A57G	0.545
G17A C31G G38C G63C	≤ 0.5
G17A C31G G44C A69U	0.528
G17A C31U C49G	≤ 0.5
G17A C31U C49G A69U	≤ 0.5

Variant	yeast fitness
G17A C31U C66A	≤ 0.5
G17A C31U U35C A57G C62U	≤ 0.5
G17A C31U U35C C62G	≤ 0.5
G17A C31U U35C G56A A57G	≤ 0.5
G17A C33A A36U G41A G48A	≤ 0.5
G17A C33G	≤ 0.5
G17A C33U U59G	0.501
G17A C34A	0.595
G17A C34A A40G C66U	0.524
G17A C34A A70C	0.631
G17A C34A C55G	≤ 0.5
G17A C34A C62G	≤ 0.5
G17A C34A C66A	≤ 0.5
G17A C34G A65U	≤ 0.5
G17A C34G G67U	≤ 0.5
G17A C34U	0.573
G17A C34U A42U G51C C66U	≤ 0.5
G17A C34U A57U U64C	≤ 0.5
G17A C34U C55G	0.508
G17A C34U G38A	0.581
G17A C46A A65G	≤ 0.5
G17A C46A C61G A69G	≤ 0.5
G17A C46G A70U	0.578
G17A C46U G51C	0.647

Variant	yeast fitness
G17A C49A	0.677
G17A C49A G52C G56A A69G	≤ 0.5
G17A C49A U54A	0.614
G17A C49G U53C	≤ 0.5
G17A C49U C62A	≤ 0.5
G17A C55G A70C	≤ 0.5
G17A C60A	≤ 0.5
G17A C60A C61A	≤ 0.5
G17A C60G G67A	≤ 0.5
G17A C61A G63A	0.66
G17A C61U	0.924
G17A C66U	0.725
G17A G18A A20C A21G G50A C55G A69U	0.642
G17A G18A A42C C55U G63C	≤ 0.5
G17A G18A A42C C61U	≤ 0.5
G17A G18A U26C A42C C55U	≤ 0.5
G17A G18C A20G G39C	≤ 0.5
G17A G18C A21U C55U U59A C62A	≤ 0.5
G17A G18C G39C	0.588
G17A G18C G39C A69U	≤ 0.5
G17A G23C U54A C61G	≤ 0.5
G17A G23C U64A A65C G67A	≤ 0.5
G17A G25C	0.705
G17A G25C A40U C66G	≤ 0.5

Variant	yeast fitness
G17A G25C A40U G63A	≤ 0.5
G17A G25C C29G	≤ 0.5
G17A G25C G39A	≤ 0.5
G17A G38A C49A U54A	≤ 0.5
G17A G38C A45U C66U	≤ 0.5
G17A G38C A70C	≤ 0.5
G17A G41A C60G A65G	≤ 0.5
G17A G41C	0.816
G17A G41C C46A	0.68
G17A G41C C55A	≤ 0.5
G17A G41U A57C	≤ 0.5
G17A G44A A70C	≤ 0.5
G17A G48A	0.951
G17A G48A A57G	≤ 0.5
G17A G48C	0.827
G17A G48C G56C	0.575
G17A G50A	0.833
G17A G50A C61A	≤ 0.5
G17A G50C C60A	≤ 0.5
G17A G51A G56C G58C	≤ 0.5
G17A G51C	0.543
G17A G52C	0.65
G17A G56A	0.878
G17A G56A C66G	≤ 0.5

Variant	yeast fitness
G17A G56C G58C	0.585
G17A G58A A69C	0.575
G17A G58A C61U	0.59
G17A G58C C62U	0.543
G17A G63A A69C	0.537
G17A G67A	0.743
G17A G67C	0.834
G17A G67U	0.808
G17A U19A C30G	0.66
G17A U19A C30U A37U G67A	≤ 0.5
G17A U19A G23A C31U C34A A43U	≤ 0.5
G17A U19A G23A C34U	≤ 0.5
G17A U19C C24U	0.75
G17A U19C C34A A40G C66U	≤ 0.5
G17A U19G A37G C66U A69U	0.562
G17A U26A C62U	0.614
G17A U26C C61U A65G G67A	≤ 0.5
G17A U26C U28C A42C C66U	≤ 0.5
G17A U26C U53G	0.566
G17A U26G G51A	≤ 0.5
G17A U28A G51A C60G A65G C66G	≤ 0.5
G17A U32A A43G G67C	≤ 0.5
G17A U32A C49U C62A G67C	≤ 0.5
G17A U32C A40G A65C	≤ 0.5

Variant	yeast fitness
G17A U32C U54C C60G	≤ 0.5
G17A U35A G44A G50A	≤ 0.5
G17A U35A U54G	≤ 0.5
G17A U35G A65U	≤ 0.5
G17A U35G G48C	0.502
G17A U35G G48C G67C	0.558
G17A U35G G63A G68C	≤ 0.5
G17A U35G U59C	≤ 0.5
G17A U47A	0.823
G17A U47C	0.774
G17A U47G G67A A69C	0.559
G17A U53G	0.595
G17A U53G C55U	≤ 0.5
G17A U54A G56C	0.597
G17A U54A G56C G68A	≤ 0.5
G17A U54C	0.67
G17A U54C A70G	≤ 0.5
G17A U59A	0.759
G17A U59A C66U	≤ 0.5
G17A U64C C66U	0.69
G17C A20C G39A	0.528
G17C A20G	0.553
G17C A20G C30G A65U	≤ 0.5
